From ChEMBL document CHEMBL1122520, “Potential antitumor agents. 43. Synthesis and biological activity of dibasic 9-aminoacridine-4-carboxamides, a new class of antitumor agent” (J Med Chem, 1984)

What was measured:
[1] = Logarithmic association constant determined by ethidium displacement from DNA co-polymers (adenine & thymine)
Procedure, shortened: (§1)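 Binding constants derived from ethidium displacement from synthetic DNA copolymers, assuming competitive binding.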

[2] = system: HCT-8; test: Concentration required for 50% reduction of counted HCT-8 cells upon exposure for a period of 70h; assay type: functional; details: Homo sapiens, HCT-8, 70 h; read-out: ID50 (the source's name)
Procedure, shortened: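 HCT-8 human colon adenocarcinoma cells grown in Alpha MEM with glutamine for 2 days before drug addition. Drug exposure for 70 h per table footnote, with 4-day incubation stated in methods. Trypsinized cells counted electronically. ID50 = nM concentration reducing counted cells to 50% of controls.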

[3] = system: L1210; test: Concentration required for 50% reduction of counted L1210 cells upon exposure for a period of 70h; assay type: functional; details: Mus musculus, L1210, 70 h; read-out: ID50 (the source's name)
Procedure, shortened: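 L1210 leukemia cells cultured with drug for 70 h, then counted. ID50 taken as the nanomolar concentration reducing cell count to 50% of untreated controls.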

[4] = species on record: Mus musculus; test: Percentage increase in lifespan of treated animals over that of animals injected with tumor (10e6 P388 leukemia cells), at the optimal dose of 8.9 mg/(kg day); assay type: functional
[5] = Logarithmic association constant determined by ethidium displacement from DNA co-polymers (G + C); procedure, shortened: as §1
[6] = Lipophilicity (Rm) (RP-TLC); assay type: physicochemical
[7] = species on record: Mus musculus; test: Percentage increase in lifespan of treated animals over that of animals injected with tumor (10e6 P388 leukemia cells), at the optimal dose of 13.3 mg/(kg day); assay type: functional
[8] = system: Mus musculus; test: Percentage increase in lifespan of treated animals over that of animals injected with tumor (10e6 P388 leukemia cells), at the optimal dose of 50 mg/kg day); g=No activity (ILS < 20%); assay type: functional, organism-based; design: dose 50 mg/kg
[9] = species on record: Mus musculus; test: Percentage increase in lifespan of treated animals over that of animals injected with tumor (10e6 P388 leukemia cells), at the optimal dose of 40 mg/(kg day); g=No activity (ILS < 20%); assay type: functional, organism-based
[10] = pKa value for the side-chain cationic center; assay type: physicochemical
[11] = species on record: Mus musculus; test: Percentage increase in lifespan of treated animals over that of animals injected with tumor (10e6 P388 leukemia cells), at the optimal dose of 250 mg/(kg day); g=No activity (ILS < 20%)
[12] = species on record: Mus musculus; test: Percentage increase in lifespan of treated animals over that of animals injected with tumor (10e6 P388 leukemia cells), at the optimal dose of 8.9 mg/(kg day); g=No activity (ILS < 20%); assay type: functional, organism-based
[13] = species on record: Mus musculus; test: Percentage increase in lifespan of treated animals over that of animals injected with tumor (10e6 P388 leukemia cells), at the optimal dose of 20 mg/(kg day); assay type: functional
[14] = species on record: Mus musculus; test: Percentage increase in lifespan of treated animals over that of animals injected with tumor (10e6 P388 leukemia cells), at the optimal dose of 30 mg/(kg day); g=No activity (ILS < 20%); assay type: functional, organism-based
[15] = species on record: Mus musculus; test: Number of mice survived indefinitely out a group of 6; assay type: functional
[16] = species on record: Mus musculus; test: Percentage increase in lifespan of treated animals over that of animals injected with tumor (10e6 P388 leukemia cells), at the optimal dose of 5.9 mg/(kg day); assay type: functional
[17] = species on record: Mus musculus; test: Percentage increase in lifespan of treated animals over that of animals injected with tumor (10e6 P388 leukemia cells), at the optimal dose of 30 mg/(kg day); assay type: functional
[18] = species on record: Mus musculus; test: Percentage increase in lifespan of treated animals over that of animals injected with tumor (10e6 P388 leukemia cells), at the optimal dose of 2.6 mg/(kg day); assay type: functional

Structure (SMILES) | Log K [1] | IC50 [2] | IC50 [3] | Log K [5] | Rm [6] | other results
CCNc1c2ccccc2nc2c(C(=O)NCCN(C)C)cccc12 | 7.14 | 188 nM | 94 nM | 7.69 | -0.88 | ILS [4]: 30%
CCCCCNc1c2ccccc2nc2c(C(=O)NCCN(C)C)cccc12 | 6.91 | 160 nM | 43 nM | 7.58 | -0.23 | ILS [7]: 64%
CN(C)CCCNC(=O)c1cccc2c(N)c3ccccc3nc12 | 7.51 | 520 nM | 157 nM | 7.6 | -0.93 | ILS [8]: No activity (ILS <20%)
Nc1c2ccccc2nc2c(C(=O)NCCc3ccccn3)cccc12 | 6.94 | 3200 nM | 1900 nM | 7.03 | -0.57 | ILS [9]: No activity (ILS <20%); pKa [10]: 5.9
CN(C)CCNC(=O)c1ccc2nc3ccccc3c(N)c2c1 | 7.08 | > 5000 nM | > 2000 nM | 7.55 | -1 | pKa [10]: 8.6; ILS [11]: No activity (ILS <20%)
CN(C)CCNC(=O)c1cccc2c(NCCO)c3ccccc3nc12 | 6.82 | 540 nM | 484 nM | 7.61 | -1.19 | ILS [12]: No activity (ILS <20%)
CNc1c2ccccc2nc2c(C(=O)NCCN(C)C)cccc12 | 7.17 | 125 nM | 15 nM | 7.65 | -1.11 | 
CN(C)CCCCCNC(=O)c1cccc2c(N)c3ccccc3nc12 | 7.45 | 1800 nM | 1370 nM | 7.45 | -0.73 | 
CN(C)CCNC(=O)c1ccc2c(N)c3ccccc3nc2c1 | 7.18 | > 5000 nM | > 2000 nM | 7.66 | -1.06 | 
CN(C)CCCCNC(=O)c1cccc2c(N)c3ccccc3nc12 | 7.49 | 1000 nM | 430 nM | 7.43 | -0.89 | 
CCCCNc1c2ccccc2nc2c(C(=O)NCCN(C)C)cccc12 | 7.1 | 150 nM | 41 nM | 7.69 | -0.34 | ILS [13]: 70%
Nc1c2ccccc2nc2c(C(=O)NCCNCCO)cccc12 | 7.34 | 1600 nM | 77 nM | 7.73 | -1.06 | pKa [10]: 8.5; ILS [13]: 73%
CN(C)CCCCCCCNC(=O)c1cccc2c(N)c3ccccc3nc12 | 7.43 | 2000 nM | 1180 nM | 7.3 | -0.44 | 
CN(C)CCNC(=O)c1cccc2c(NCCN(C)C)c3ccccc3nc12 | 7.83 | 1300 nM | 460 nM | 8.2 | -1.72 | ILS [12]: No activity (ILS <20%)
Nc1c2ccccc2nc2c(C(=O)NCCN3CCOCC3)cccc12 | 7.29 | 2000 nM | 1020 nM | 7.58 | -1 | pKa [10]: 6.7; ILS [14]: No activity (ILS <20%)
CN(C)CCNC(=O)c1cccc2c(N)c3ccccc3nc12 |  | 55 nM |  |  | -1.11 | Survivors [15]: 1
CN1CCN(C(=O)c2cccc3c(N)c4ccccc4nc23)CC1 | 6.58 | > 1500 nM | > 2000 nM | 6.45 | -1.29 | 
CCN(CC)CCNC(=O)c1cccc2c(N)c3ccccc3nc12 | 7.26 | 83 nM | 5.5 nM | 7.59 | -0.67 | pKa [10]: 9.2; ILS [16]: 70%
CCCCCCNc1c2ccccc2nc2c(C(=O)NCCN(C)C)cccc12 | 7 | 210 nM | 65 nM | 7.79 | -0.04 | ILS [17]: 88%
NCCNC(=O)c1cccc2c(N)c3ccccc3nc12 | 7.36 | 1500 nM | 414 nM | 7.67 | -1.18 | pKa [10]: 9.1; ILS [13]: 71%
Nc1c2ccccc2nc2c(C(=O)NCCN3CCCCC3)cccc12 | 7.12 | 380 nM | 102 nM | 7.1 | -0.7 | pKa [10]: 8.9; ILS [18]: 33%
COCCNc1c2ccccc2nc2c(C(=O)NCCN(C)C)cccc12 | 6.73 | 400 nM | 85 nM | 7.35 | -0.76 | ILS [7]: 47%
CN(C)CCCCCCNC(=O)c1cccc2c(N)c3ccccc3nc12 | 7.41 | 1750 nM | 1540 nM | 7.4 | -0.58 | 
CCCNc1c2ccccc2nc2c(C(=O)NCCN(C)C)cccc12 | 7.23 | 203 nM | 46 nM | 7.79 | -0.57 | ILS [7]: 64%
